S1P3 antagonist – S1P3 receptor antagonists, primary screen, cell-based; Sphingosine 1-phosphate receptor 3 (Homo sapiens), Q99500; CHO S1P3 NFAT-BLA reporter, FRET fluorescence, antagonist mode; inhibition, % at 4.98 µM; actives 0.27% (n = 170,000); AID 485, 2006;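 active means inhibition above the plate cutoff, the mean inhibition of test wells on that plate plus 3 SD, cut at about 28% in these data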;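 further: cells challenged with S1P at its EC80 of 0.8 µM; blue over green emission ratio from cleaved BLA substrate after 4 h stimulation; 0% = S1P-stimulated wells and 100% = unstimulated DMSO-only wells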
Hsp70 activator – Hsp70 transcriptional activators, primary screen, cell-based, HeLa, Hsp70 promoter luciferase, luminescence, 10 µM; HeLa Hsp70 promoter luciferase reporter; scaled: vehicle 0, proteasome-inhibitor control 100%; activation, % at 10 µM; actives 0.04% (n = 200,000); AID 1203, 2008;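 active means activation above the mean across all tested compounds plus 3 SD, cutoff set per campaign, cut at about 5.5% in these data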;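 further: 100% = MG132 at 30 µM as the positive control and 0% = DMSO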
Dynein cargo inh – inhibitors of GR-EGFP nuclear translocation, primary screen, dynein cargo transport inhibitor project, imaging, high-content, 3617.4 mouse cells; test concentration mostly 20 µM; stimulated with dexamethasone, 1 µM; stronger effect = lower value; actives 0.47% (n = 220,000); z-score, hits read low;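 active means plate z-score of nuclear minus cytoplasmic receptor signal below a set negative limit, without overly bright fluorescence or cell loss, cut at about -3.5 in these data, passing the limit was not always enough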;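 further: z-score of nuclear minus cytoplasmic ring GR-EGFP intensity difference per well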
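Schedule: 48 h induction, then 1 h compound, then 30 min agonist, 37 °C. Buffer or medium: tetracycline-free induction medium containing charcoal-stripped FBS. Reagent: 1.0 µM final dexamethasone stimulus. Evaluation: nuclear versus cytoplasmic GR-EGFP signal, averaged per well. Signal: high-content fluorescence imaging after fixation.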
S1P4 ag – S1P4 receptor agonists, primary screen, cell-based | S1P4-expressing cell line, agonist reporter assay | activation, % at 4.98 µM | AID 1509, 2009 | Sphingosine 1-phosphate receptor 4 (Homo sapiens), O95977 | actives 0.35% (n = 220,000); in the data active means activation above about 11%;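 further: 0% = DMSO vehicle and 100% = reference agonist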
Target sequence (O95977 whole entry, looked up): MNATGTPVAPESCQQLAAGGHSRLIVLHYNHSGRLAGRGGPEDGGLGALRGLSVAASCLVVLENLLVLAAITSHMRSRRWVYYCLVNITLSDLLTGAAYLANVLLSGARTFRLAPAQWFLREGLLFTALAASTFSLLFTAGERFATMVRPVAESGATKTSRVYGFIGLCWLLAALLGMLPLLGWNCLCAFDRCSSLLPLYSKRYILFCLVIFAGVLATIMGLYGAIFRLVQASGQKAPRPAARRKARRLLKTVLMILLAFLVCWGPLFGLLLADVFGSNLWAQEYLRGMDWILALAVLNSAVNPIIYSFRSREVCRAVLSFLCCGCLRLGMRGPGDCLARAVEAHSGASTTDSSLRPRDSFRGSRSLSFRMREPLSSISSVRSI
S1P4 antagonist – S1P4 receptor antagonists, primary screen, cell-based | S1P4-expressing cells, antagonist mode, reporter read-out | inhibition, % at 4.98 µM | actives 0.26% (n = 220,000); in the data active means inhibition above about 29%;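 further: 0% = wells stimulated with agonist and 100% = vehicle wells without agonist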
MDM2 E3 inh – MDM2-luciferase reporter signal enhancers, primary screen, MDM2 E3 ligase inhibitor project, cell-based, luminescence, 1536-well; E3 ubiquitin-protein ligase Mdm2 (Homo sapiens), Q00987; cell-based MDM2 ubiquitination luciferase reporter, 2 h; 0 = plate control, 100 = twice control, blank-subtracted; actives 0.11% (n = 210,000); signal enhancement, % at 5 µM; AID 1230, 2008;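 active means signal enhancement of 30% or more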;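 further: luminescence tracks abundance of the self-degrading MDM2-luciferase fusion protein; higher signal means inhibition of MDM2 E3 ligase activity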
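System: stable MDM2–luciferase fusion reporter cells / Input: 2000 cells seeded into each well / Schedule: 4 h settle plus 2 h compound, 37 °C / Compound: single-point 5 µM / Buffer or medium: cells held in DMEM / Benchmarks: control and blank well means / Evaluation: percent signal gain over controls, blank-subtracted / Measured by: luciferase luminescence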
S1P4 ag conf – S1P4 receptor agonists, retest, confirmation, cell-based, high throughput | shares compounds with S1P4 ag | S1P4 agonist cell-based reporter assay | activation, % at 4.98 µM | actives 7% (n = 740) | AID 1523, 2009; in the data active means activation above about 12%;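 further: 0% = vehicle and 100% = full reference agonist response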
S1P1 agonist – S1P1 receptor agonists, human, counter-screen for S1P4 agonist project, cell-based. actives 4% (n = 740). shares compounds with S1P4 ag. AID 1563, 2009. activation, % at 4.98 µM. S1P1 agonist cell-based assay, activation; in the data active means activation above about 21%;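 further: 0% = vehicle wells and 100% = reference agonist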
* hit, by the source's call; . = no result given. Only some compounds are listed: those with a hit (about 1.3% of all), similar ones and a draw of the others.

SMILES	S1P3 antagonist	Hsp70 activator	Dynein cargo inh	S1P4 ag	S1P4 antagonist	MDM2 E3 inh	S1P4 ag conf	S1P1 agonist
CCc1ccc(OC2=NS(=O)(=O)c3ccccc32)cc1	-13	0	-0.25	14*	-8	-17	-2	-6
COc1ccc([N+](=O)[O-])cc1-n1cnnn1	-4	0	-0.011	0	-23	-7	.	.
Cc1ccc(NC(=O)COC(=O)CN2C(=O)COc3ccccc32)cc1	.	0	0.34	29*	-15	1	-2	3
CC(C)c1nc(SCC(=O)Nc2ccc([N+](=O)[O-])cc2Br)n[nH]1	-3	0	0.55	68*	-11	-7	-2	3
CC(C)c1csc(CN2CCN(Cc3ccc(F)c(F)c3)C(CCO)C2)n1 (stereo not given)	-2	0	1.1	42*	-9	-16	-2	-5
CCCCCCCC[n+]1cccc(C(=O)N(CC)CC)c1	-3	0	0.21	1	-8	-6	.	.
CCC(C)NCCCOc1ccc([N+](=O)[O-])cc1 (stereo not given)	5	0	-0.22	58*	8	-5	-2	-8
COc1ccc(S(=O)(=O)N2CCN(S(=O)(=O)c3ccc(C(F)(F)F)cc3)CC2)cc1C	3	0	0.95	0	-10	-3	.	.
COc1ccc(CN2CCC(N3CCC(C(=O)N4CCOCC4)CC3)CC2)c(F)c1	-3	0	-0.3	11*	-4	1	-1	-2
CCOC(=O)c1c(C)[nH]c(C2=NNC(=Nc3ccccc3)SC2)c1C	4	0	0.3	62*	-5	-9	-1	-4
CC(C)CN1CC(C(=O)O)CC1=O (stereo not given)	-11	0	-0.36	-1	3	-7	.	.
Cc1nn(C)c(Cl)c1C(=O)NC(C(=O)O)c1ccccc1 (stereo not given)	-5	0	0.22	1	0	4	.	.
COC(=O)N/N=C(\CCC(=O)O)c1cccs1	4	.	0.97	27*	-15	-20	-2	-6
NS(=O)(=O)c1ccc(N2N=C(c3ccc(Br)cc3)CC2c2ccc(F)cc2)cc1 (stereo not given)	.	0	-3.3	24*	-23	-10	43*	112*
COc1cccc(-n2nnnc2SCC(=O)Nc2ccc(C(C)=O)cc2)c1	.	0	-0.057	0	21	4	.	.
CN1C(=O)C(CC(=O)O)S/C1=N\N=C\c1ccc(O)cc1O (stereo not given)	-4	.	0.96	1	17	1	.	.
COc1ccc(/C=N/NC(=O)Cn2nnc3ccccc32)cc1OC	0	0	0.12	132*	-11	-3	0	6
CCOC(=O)c1ccc(-n2c(CN(CC)CC)nc3ccc([N+](=O)[O-])cc3c2=O)cc1	-8	0	-0.82	0	7	-9	.	.
CCCn1nc([N+](=O)[O-])c(C(C#N)c2nc3ccccc3o2)c(Cl)c1=O (stereo not given)	-10	0	0.058	2	2	-18	.	.
Cn1c(CNc2ccc(F)cc2)nnc1SCC(=O)NNC(=O)Cc1ccccc1	-9	0	1.3	16*	5	-1	-2	0
O=C(CN1CCCCC1)Nc1cccc(Oc2ccccc2)c1	.	0	-0.18	3	-8	7	.	.
Cc1cc(C(C)(C)C)ccc1OCCCCN1CCCC1	-3	0	-0.69	0	-10	-4	.	.
Cc1cccc(N/C(N)=N/c2nc(CSc3ccc(Cl)cc3)cc(=O)[nH]2)c1	-18	.	2.1	-1	6	-17	.	.
CCCN1CCN(C(=O)Cn2c(=O)oc3cc(S(=O)(=O)NCc4ccccc4)ccc32)CC1	-26	0	-1.3	-1	10	-17	.	.
CCc1cccc(Nc2cc(C)nc3ncnn23)c1	10	0	-0.36	156*	0	.	-3	-4
SMILES	S1P3 antagonist	Hsp70 activator	Dynein cargo inh	S1P4 ag	S1P4 antagonist	MDM2 E3 inh	S1P4 ag conf	S1P1 agonist
Cc1[nH]c2ccccc2c1CCC(N)=O	4	0	0.25	0	5	-30	.	.
Cc1ccccc1NS(=O)(=O)c1ccc(F)cc1	-13	0	-0.99	1	-21	-8	.	.
COc1ccc(/C=C/C(=O)Nc2ccc(OC)nc2)cc1	-5	-1	-0.19	3	11	-9	.	.
COc1ccc(/C=C/C(=O)Nc2nonc2NC(C)=O)cc1	-12	0	0.51	38*	-4	-13	-1	3
O=C(O)CCC(=O)Nc1ccccc1C(=O)N1CCN(c2ccc(Cl)cc2)CC1	2	0	0.15	122*	6	-1	-2	0
O=C1CC(c2ccccc2)CC(O)=C1C=NCc1ccccc1Cl (stereo not given)	.	2	-1.4	0	-2	-2	.	.
CCOC(=O)CS(=O)(=O)c1ccc(O)cc1	5	0	-0.56	22*	-10	3	-2	-1
O=C(c1ccccc1)c1ccccc1NC(=O)C1CCCN1Cc1ccccc1 (stereo not given)	-7	.	0.074	1	-3	-11	.	.
Cc1ccc(N(CCC#N)C(=O)CSc2ccc3c(c2)OCCO3)cc1	.	0	-0.84	1	-5	-11	.	.
CSc1nc(N)n2nc(C(C)(C)C)cc2n1	-4	.	0.52	23*	-17	11	-2	-5
COc1ccc2c(c1OC)C(=O)OC2Nc1ccccc1S(=O)(=O)C(F)F (stereo not given)	1	0	0.91	17*	-32	-15	0	3
Nc1nc(N2CCOCC2)nc2ccccc12	-32	0	2.9	22*	0	-16	-1	-7
CCN(CC)C(=O)C1CCCN(Cc2ccccc2)C1 (stereo not given)	.	0	-0.54	22*	5	.	-2	0
COc1ccc(NC(=O)Cn2cccc2)c(OC)c1	9	0	0.003	35*	-10	-18	-2	0
Cc1cccc(-n2nnc3c(=O)n(Cc4ccccn4)cnc32)c1	-8	0	0.29	-1	-7	-9	.	.
NC(=O)Nc1ccc(Cl)cc1	3	.	-0.4	0	-23	-2	.	.
CN(C)CCOC(=O)c1ccc2c(c1)S(=O)(=O)c1ccccc1C2=O	-16	.	0.018	0	19	.	.	.
CCn1c(=O)c2cc(C(=O)N(C)c3ccccc3F)sc2c2ccccc21	14	.	0.53	21*	-5	-7	-2	-6
